Results on one molecule are retold here after ChEMBL document CHEMBL1212693, “Dorsomorphin inhibits BMP signals required for embryogenesis and iron metabolism” (Nat Chem Biol, 2008).

SMILES strings stand for the structures. Active and inactive are the calls of the source. The calls are words filed in the database; no cut-off is given here.

The species entered for test [1] is Danio rerio. Put plainly: Inhibition of BMPR1 in zebrafish assessed as penetrance of normal embryonic axis dorsalization at 10 uM treated at 2 to 6 hrs post-fertilization measured at 48 hrs. Further details: scale not given: the % may be the effect or the level left.
The species entered for test [2] is Danio rerio. Put plainly: Inhibition of BMPR1 in zebrafish assessed as penetrance of normal embryonic axis dorsalization at 5 uM treated at 3 hrs post-fertilization measured at 48 hrs. Further details: scale not given: the % may be the effect or the level left.
The species entered for test [3] is Danio rerio. The experiment in a line: Inhibition of BMPR1 in zebrafish assessed as penetrance of mild embryonic axis dorsalization at 10 uM treated continuously from 4 hrs post-fertilization measured after 48 hrs. Details: scale not given: the % may be the effect or the level left. In short, it runs like this: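 Compound added at the stated times and concentrations. Gross morphology scored visually at up to 48 h.p.f. for dorsalization of the embryonic axis.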

The species entered for test [4] is Mus musculus. Put plainly: Inhibition of ALK2-mediated Smad-1 phosphorylation in BMPR2 deficient mouse PASMC at 10 uM by immunoblot analysis. A digest of the protocol:
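BMPR-II–deficient mouse PASMCs (RPMI, 10% FBS) transiently transfected with constitutively active ALK2, ALK3 or ALK6 cDNA, or plasmid-only control. Incubated with or without compound (10 µM). Extracts lysed in SDS buffer, run on SDS-PAGE and immunoblotted for phospho-SMAD1/5/8; quantitated by phosphorimager.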
Background: A western blot detects proteins with antibodies after separation by electrophoresis.

For test [5], the species on record is Mus musculus. Put plainly: Inhibition of BMPR1-mediated Smad-1 phosphorylation in BMP4-stimulated mouse BMPR2 deficient PASMC at 4 uM treated 30 mins before BMP4 challenge measured after 30 mins by immunoblot analysis. In short, it runs like this:
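PASMCs (wild-type or BMPR-II–deficient) were kept 24 h in RPMI with 0.5% FCS, preincubated 30 min with compound or vehicle, then stimulated 30 min with recombinant BMP (10 ng ml−1). Extracts in SDS-lysis buffer were immunoblotted for phospho-SMAD1/5/8, with total SMAD1 and α-tubulin as loading controls. Bands were quantitated by phosphorimager.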

For test [6], the species on record is Danio rerio. The experiment in a line: Inhibition of BMPR1 in zebrafish assessed as severity of embryonic axis dorsalization at 7.5 uM treated at 3 hrs post-fertilization measured at 48 hrs. Details: scale not given: the % may be the effect or the level left.
Test [7] is filed under the species Danio rerio. The experiment in a line: Inhibition of BMPR1 in zebrafish assessed as penetrance of normal embryonic axis dorsalization at 10 uM treated at 2 to 8 hrs post-fertilization measured at 48 hrs. Details: scale not given: the % may be the effect or the level left.
For test [8], the species on record is Danio rerio. The experiment in a line: Inhibition of BMPR1 in zebrafish assessed as severity of embryonic axis dorsalization at 10 uM treated at 2 to 6 hrs post-fertilization measured at 48 hrs. Details: scale not given: the % may be the effect or the level left.
The species named for test [9] is Mus musculus. The experiment in a line: Inhibition of BMPR1-mediated Smad-5 phosphorylation in BMP4-stimulated mouse BMPR2 deficient PASMC at 4 uM treated 30 mins before BMP4 challenge measured after 30 mins by immunoblot analysis.

With `c1cc(-c2cnn3cc(-c4ccc(OCCN5CCCCC5)cc4)cnc23)ccn1` [DORSOMORPHIN], the Activity in the test filed under Danio rerio [1] came out at 0%; in the test filed under Danio rerio [2] it was 81%; in the test filed under Danio rerio [3], 0%; in the test filed under Danio rerio [6] it was 100%; in the test listed under Danio rerio [7] it was 0%; in the test filed under Danio rerio [8], 39%. Further, the inhibition result in the test listed under Mus musculus [4], in the test filed under Mus musculus [5] and in the test filed under Mus musculus [9] was “Active” each time.
